Assay outcomes from PubChem.
HSP90 refold inh – HSP90 refolding inhibition in rabbit reticulocyte lysate; luciferase refolding luminescence, 3 h; inhibition, % at 5.6 µM; hit rate 0.91% among 290,000; AID 1789;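 active = inhibition above the screen-wide mean plus 3 SD, computed separately per campaign, cut at about 16% in these data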;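 note: inhibitors lower the luminescence because luciferase stays unfolded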
C8 TRAIL sens – sensitizes caspase-8 expressing cells to TRAIL | NB7+C8 cells + TRAIL, ATPlite viability luminescence | inhibition (viability loss, TRAIL sensitization), % at 10 µM | AID 624354 | hit rate 1% among 360,000;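 active = compounds causing at least 50% loss of cell viability in the single-dose screen, relative to plate controls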
PPC-1+TRAIL kill – PPC-1 cancer cell killing with TRAIL present; PPC-1 cells + TRAIL, ATPLite viability luminescence; cell killing (% activity), % at 4 µM or 5 µM; hit rate 0.41% among 220,000;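 active = cell killing above 50% in the first pass at 4 µM, then a duplicate retest at 5 µM averaging 50% or more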
FLuc inhib CS – inhibits firefly luciferase, flagging false hits in luciferase inhibition screens | ATPLite firefly luciferase biochemical luminescence, 10 min | inhibition, % at 10 µM | hit rate 1.5% among 200,000;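 active = inhibition above about 50% when tested at 10 µM, limit read from the data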
Target sequence (P08659 whole entry, looked up): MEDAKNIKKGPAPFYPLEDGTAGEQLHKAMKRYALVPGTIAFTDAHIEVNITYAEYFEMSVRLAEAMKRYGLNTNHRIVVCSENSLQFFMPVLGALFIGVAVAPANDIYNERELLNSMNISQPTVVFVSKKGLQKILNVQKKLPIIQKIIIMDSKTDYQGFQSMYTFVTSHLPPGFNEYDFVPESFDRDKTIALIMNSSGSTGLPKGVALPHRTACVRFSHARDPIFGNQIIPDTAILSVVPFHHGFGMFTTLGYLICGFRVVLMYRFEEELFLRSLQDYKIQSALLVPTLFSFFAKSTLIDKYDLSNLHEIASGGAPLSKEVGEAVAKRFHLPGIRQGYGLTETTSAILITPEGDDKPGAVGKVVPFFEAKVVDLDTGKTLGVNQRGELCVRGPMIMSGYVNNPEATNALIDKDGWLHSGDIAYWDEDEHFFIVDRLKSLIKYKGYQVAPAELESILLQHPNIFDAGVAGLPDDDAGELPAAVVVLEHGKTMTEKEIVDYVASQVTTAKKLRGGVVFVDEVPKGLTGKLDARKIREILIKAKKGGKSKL
FLuc stim CS – firefly luciferase counter-screen for stimulation assays; P08659; ATPlite luciferase biochemical, luminescence, 10 min; 0 = ATP-free wells, 1 = DMSO control; activation factor at 10 µM; 200,000 tested, under 10 active; AID 1027;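 active = luciferase activation factor, scaled between plate controls, of at least 2 with compound at 10 µM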
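System: cell-free luciferase reagent; medium: PBS as buffer for the ATP substrate; doses: test compounds dosed from 2 mM stocks in 100% DMSO; incubation: 10 min, room temperature; measured by: luminescence from luciferase reaction; read-out: luciferase activation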
HSP90 inh confirm – confirmation of HSP90 inhibitors; hit rate 64% among 2,300; inhibition, % at 5.9 µM; shares compounds with HSP90 refold inh; rabbit reticulocyte lysate, luciferase refolding luminescence, 3 h; in the data active = inhibition above about 18%
FLuc counter – blocks native firefly luciferase in HSP90 counter-screen | shares compounds with HSP90 refold inh | purified native firefly luciferase, luminescence | inhibition, % at 5.9 µM | hit rate 48% among 2,300 | AID 1847;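 active = inhibition above the mean inhibition of all tested sample wells plus 3 SD, cut at about 10% in these data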
A number is an active result; . = inactive; / = no result given; ! = a repeat was not active. An excerpt weighted towards active compounds, which were near 2% of everything screened.

SMILES | HSP90 refold inh | C8 TRAIL sens | PPC-1+TRAIL kill | FLuc inhib CS | FLuc stim CS | HSP90 inh confirm | FLuc counter
CC(C)NC(=O)C1(C)CCN1C(=O)C1(c2ccccc2)CCCC1 (centres undefined) | / | . | / | / | / | / | /
Cc1ccc(NC(CC(=O)c2ccccc2)c2ccc(F)cc2)cc1 (centres undefined) | . | . | . | . | . | / | /
CCc1ccc(C(=O)Nc2nc(C)cs2)s1 | 43 | . | / | / | / | 56 | 52
C[n+]1c(/C=C/c2ccc3c(c2)OCO3)ccc2ccccc21 | 32 | . | / | . | . | 54 | 55
COc1ccccc1NC(=O)NCc1ccccc1F | . | . | . | . | . | / | /
COc1nc(OC)nc(N2CCC(NC(=O)C(Cc3cccc(OC)c3OC)NC(C)=O)CC2)n1 (centres undefined) | . | . | . | / | / | / | /
COc1ccc(/C=N/N2C(=O)C3C4C=CC(CC4)C3C2=O)c(OC)c1 (centres undefined) | . | . | . | . | . | / | /
[O-]/[N+](=C\c1ccco1)c1ccc(Cl)cc1 | 42 | . | / | / | / | 82 | .
COc1ccc(OC)c(NC(=O)COC(=O)COc2ccc(Nc3ccccc3)cc2)c1 | / | . | / | / | / | / | /
COc1cccc(C2Nc3ccccc3NC3=C2C(=O)CC(C)(C)C3)c1 (centres undefined) | 23 | . | / | / | / | . | .
CCOc1ccc(S(=O)(=O)N2CN(c3cccc(C(C)=O)c3)c3nc4ccccc4nc32)cc1 | / | . | / | / | / | / | /
C=CCc1ccc(OCc2ccc(C(=O)O)o2)c(OC)c1 | 86 | . | / | / | / | 83 | 46
CC(C)n1cnc2c(Nc3cccc(Cl)c3)nc(NCCCO)nc21 | / | . | . | / | / | / | /
COc1cc(NCCCC(C)N)c2ncccc2c1 (centres undefined) | 23 | . | / | / | / | . | .
Cc1ccc(S(=O)(=O)/N=C2\C=C(Nc3cccc(C(=O)O)c3)C(=O)c3ccccc32)cc1 | 96 | . | / | / | / | 92 | .
CN1CCN(c2nc(-c3ccc(C(C)(C)C)cc3)nc3ccccc23)CC1 | 54 | 71 | / | / | / | 52 | 49
COC(=O)c1cn[nH]c1NC(=S)Nc1ccc(Cl)c(Cl)c1 | 37 | . | . | . | . | 44 | 44
O=C(CNC(=O)c1cccs1)Nc1ccncc1 | / | . | / | / | / | / | /
CCCn1c(/N=C/c2ccc3c(c2)OCO3)nc2ccccc21 | . | . | . | . | . | / | /
O=C(CNS(=O)(=O)c1cccc(Cl)c1)Nc1ccc(-c2nc3ccccc3s2)cc1 | . | . | . | . | . | / | /
Cc1ccccc1C(=O)N1CCC(C(=O)NC2CCCCCC2)CC1 | 20 | . | / | / | / | . | .
Cc1cccc(NC(=O)CSc2nnc(Cn3nnc(-c4ccccc4)n3)n2-c2ccccc2)c1 | 21 | . | . | . | . | . | .
CCc1ccc(-c2nc(CSCC(=O)NCc3ccco3)c(C)o2)cc1 | 19 | . | . | . | . | 31 | .
CC(C)c1ccccc1OCC(=O)NCC(c1cccs1)N1CCOCC1 (centres undefined) | 24 | . | . | . | . | . | .
CCOC(=O)C1CCCN(CC(=O)c2c[nH]c3ccc(C)cc23)C1 (centres undefined) | . | / | . | / | / | / | /
SMILES | HSP90 refold inh | C8 TRAIL sens | PPC-1+TRAIL kill | FLuc inhib CS | FLuc stim CS | HSP90 inh confirm | FLuc counter
CCOC(=O)c1ccccc1N=Cc1c(O)c2ccccc2oc1=O | . | . | / | / | / | / | /
CC(C)[C@H](NC(=O)OC(C)(C)C)c1cc(C(=O)N[C@@H](C)c2ccccc2)c(N)s1 | / | . | / | / | / | / | /
O=C1O[C@@H](c2ccccc2)C[C@@H](O)[C@H](O)CCCc2ccccc21 | / | . | / | / | / | / | /
CN(c1ccc(OCC(=O)NCc2cccnc2)cc1)S(=O)(=O)c1ccc(Cl)cc1 | . | . | . | . | . | / | /
Cn1c2ccccc2c(=O)c2ccc(C#Cc3ccc(N)cc3)cc21 | 24 | . | / | / | / | 31 | .
O=C1CCC(=O)N1c1ccc(-c2nc3ccccc3s2)cc1 | 46 | 78 | . | 88 | . | 74 | 66
CC(=O)c1sc(Nc2ccccc2)nc1C | / | . | / | / | / | / | /
Nc1cc(-c2ccccc2)ccc1O | 24! | . | . | . | . | 80 | .
CCOc1ccc(-c2nc(CSCC(=O)N3CCN(C(=O)c4ccco4)CC3)c(C)o2)cc1 | 37 | . | . | . | . | 46 | .
CC(=O)N(CCN1CCOCC1)Cc1cc2cc3c(cc2nc1Cl)OCO3 | 24 | . | . | . | . | . | .
O=C1CC(C(=O)O)S/C(=N\N=C\c2ccc(Br)cc2)N1 (centres undefined) | 27 | . | . | / | / | 22 | .
COc1ccccc1C#Cc1ccc2c(=O)c3ccccc3n(C)c2c1 | 24 | . | / | / | / | . | .
COc1ccc2oc(C(=O)OCC(=O)N(C)CC(=O)Nc3ccc(C)cc3)c(C)c2c1 | / | . | / | / | / | / | /
COc1ccc(C#Cc2ccc3c(=O)c4ccccc4n(C)c3c2)cc1 | . | / | / | / | / | / | /
Cc1cc(NC(=O)C(C)C)ncc1NC(=O)c1cccc(F)c1 | . | . | . | . | . | / | /
COc1cccc(-c2cc(C(=O)Nc3ccc4c(c3)OCCO4)c3ccccc3n2)c1 | . | / | . | . | . | / | /
CCc1ccc(C(=O)/C=C/c2cnn(C)c2C)s1 | 35 | . | . | 86 | . | 26 | 52
Cc1ccc(S(=O)(=O)N2CCCCC2)cc1C(=O)N1CCCCCC1 | / | . | / | / | / | / | /
O=c1c2ccccc2nc2n1CCC2 | . | . | . | . | . | / | /
CCOc1nc(Nc2ccc(OC)cc2)nc(OCC)n1 | . | . | . | . | . | / | /
CCOC(=O)C1=CCN(S(=O)(=O)c2ccccc2Br)C1c1ccc(F)cc1 (centres undefined) | / | . | / | / | / | / | /
CC(C)(C)OC(=O)C[C@@H]1C/C=C\C[C@@H](CC(=O)NCCO)C(=O)NC[C@@H](c2ccccc2)OC1=O | / | . | / | / | / | / | /
FC(F)(F)c1nc2nccnc2[nH]1 | / | . | / | / | / | / | /
COc1cc(C2NC(=O)NC(c3ccccc3)=C2C(C)=O)c(Br)c(Br)c1O (centres undefined) | 18 | . | / | / | / | . | .
Cc1ccc(-c2n[nH]c(=S)n2/N=C/c2ccncc2)cc1 | . | . | . | . | . | / | /
SMILES | HSP90 refold inh | C8 TRAIL sens | PPC-1+TRAIL kill | FLuc inhib CS | FLuc stim CS | HSP90 inh confirm | FLuc counter
COc1ccc(N(C(=O)c2cnccn2)C(C(=O)NC2CCCCC2)c2ccc(Cl)cc2)cc1 (centres undefined) | . | . | / | / | / | / | /
O=C(Nc1cccc2cccnc12)c1csc([C@@H]2O[C@H](CO)[C@H](O)[C@H](O)[C@H]2O)n1 | / | . | / | / | / | / | /
CCc1ccc(C(=O)Nc2nc3ccccc3[nH]2)cc1 | 79.6 | 96.3 | / | / | / | 90.5 | 85.0
Cc1cc(C)c(C#N)c(SCC(=O)Nc2nnc(-c3ccccc3)s2)n1 | . | . | . | . | . | / | /
COc1cc(SC)ccc1C(=O)Nc1ncc(Cl)cc1Cl | . | . | . | . | . | / | /
O=C(NCc1ccccn1)c1cccn1-c1ncc(C(F)(F)F)cc1Cl | 41 | . | . | . | . | . | .
O=C(Nc1nc2ccccc2[nH]1)c1ccccc1OC(F)F | 30.0 | 68.8 | / | / | / | 55.1 | 44.9
